Assay results pooled from the literature.
Each line is one published result; the experiments were not run side by side.
Route: oral

NCc1ccc(-c2nn(Cc3ccccc3)c3ccccc23)o1  bioavailability (male CD-1 mouse, plasma; 10 mg/kg): 34%
FC(F)(F)CN1CC(n2cc(Oc3ccn4nc(Cl)cc4n3)cn2)C1  bioavailability (FVB mouse, blood; single dose): 46%
Oc1ccc([C@@H]2Oc3ccc(O)cc3[C@@H]3CCC[C@@H]32)cc1  bioavailability (male C57BL/6 mouse, plasma; 10 mg/kg): 14%
O=C1CCC(N2Cc3cc(C4CCN(Cc5ccccc5)CC4)ccc3C2=O)C(=O)N1 (centres unmarked)  bioavailability (male CD-1 mouse, plasma; 3 mg/kg): 63.8%
CC(C)[C@@H](CS(=O)(=O)C(C)C)N1C(=O)[C@@](C)(CC(=O)O)C[C@H](c2cccc(Cl)c2)[C@H]1c1ccc(Cl)cc1  bioavailability (FVB mouse, plasma; 20 mg/kg, single dose): 16%
CCOC(=O)C1=C(CN2CCC[C@@H]2C(=O)Nc2ccc(B(O)O)cc2)NC(c2nccs2)=N[C@H]1c1ccc(F)cc1Br  bioavailability (CD-1 mouse, plasma; 10 mg/kg): 10.4%
CN(C)C(=O)c1cc2cnc(Nc3ccc(-c4ccc5c(=O)cc(N6CCOCC6)oc5c4)cc3)nc2n1C1CCCC1.Cl  bioavailability (BALB/c mouse, plasma; 20 mg/kg): 29%
C=CCn1c(=O)c2cnc(Nc3ccc(N4CCN(C)CC4)cc3)nc2n1-c1ccc2c(n1)[C@@](O)(CC)CC2  bioavailability (mouse, plasma; 60 mg/kg): 98%
Cc1cc(-c2ccnc3[nH]cc(F)c23)cc(F)c1[C@@]1(O)[C@H](C)CN(C(=O)CN)C[C@@H]1C  bioavailability (male CD-1 mouse, plasma; 3 mg/kg): 30.7%
COCC(=O)N1CCc2[nH]c3c(Cl)c(Cl)ccc3c2[C@@H]1C  bioavailability (C57BL/6 mouse, blood; 20 mg/kg): 12.5%
Cc1cc(-c2ccnc3[nH]cc(F)c23)cc(F)c1[C@@]1(O)[C@H](C)CN(C2CCS(=O)(=O)CC2)C[C@@H]1C  bioavailability (male CD-1 mouse, plasma; 3 mg/kg): 37.7%
Cc1ccc(OCC(=O)N[C@@H](Cc2c[nH]c3ccccc23)C(=O)OC(C)C)cc1  bioavailability (male Sprague-Dawley mouse, plasma; 20 mg/kg): 39%
Cc1nc2ccc(OCc3ccc(C(F)(F)F)cc3)cc2[nH]1  bioavailability (male BALB/c mouse, plasma; 10 mg/kg): 35%
OCc1ccc(-c2nn(Cc3ccccc3)c3ccccc23)o1  bioavailability (male CD-1 mouse, plasma; 10 mg/kg): 11%
